Test results from ChEMBL document CHEMBL3779832, “Discovery of novel pyrrole-based scaffold as potent and orally bioavailable free fatty acid receptor 1 agonists for the treatment of type 2 diabetes” (Bioorg Med Chem, 2016).
Calls of active or inactive are those of the source. No cut-off for these calls is given here.

Assays:
[1] = biological target: T1, Free fatty acid receptor 1 (Homo sapiens, UniProt O14842); test: Agonist activity at human FFA1 expressed in CHO cells assessed as intracellular Ca2+ level at 100 nM measured for 90 secs by Fluo-4 AM-based FLIPR assay; format: functional, cell-based
Outline: (§1)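 CHO cells stably expressing human FFA1 (NM_005303), 15K cells/well, cultured overnight at 37 °C in 5% CO2. Cells were washed with HBSS, then loaded for 60 min at 37 °C with Fluo 4-AM 2.5 μg/mL, fatty acid-free BSA 0.1% and probenecid 2.5 mmol/L. Single screening concentration added and Ca2+ flux read on FLIPR Tetra for 90 s. Activity = (A−B)/(C−B)×100 against vehicle (B) and 10 μM γ-linolenic acid (C). Mean of three independent experiments.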

[2] = biological target: T1, Free fatty acid receptor 1; test: Agonist activity at human FFA1 expressed in CHO cells assessed as intracellular Ca2+ level at 300 nM measured for 90 secs by Fluo-4 AM-based FLIPR assay; format: functional, cell-based; outline: as §1
Mus musculus [3] = test: Toxicity in ICR mouse assessed as hypoglycemic effect at 15 mg/kg, po measured up to 180 mins; format: organism-based; settings: in vivo, 3 h
Outline: (§2)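 Normal male ICR mice, 10 weeks, fasted overnight (12 h), n = 6 per group. Single oral dose in 0.5% CMC vehicle, no glucose load. Tail-tip blood glucose by test strips at 0, 30, 60, 90, 120 and 180 min after dosing. Mean ± SEM for six animals, Student's t-test.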

[4] = biological target: T1, Free fatty acid receptor 1; test: Agonist activity at human FFA1 expressed in CHO cells assessed as intracellular Ca2+ level measured for 90 secs by Fluo-4 AM-based FLIPR assay; format: functional, cell-based
Outline: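 Calcium flux in CHO cells stably expressing human FFA1, plated at 15K cells/well overnight, loaded 60 min at 37 °C with Fluo 4-AM (2.5 μg/mL), 0.1% fatty acid-free BSA and 2.5 mmol/L probenecid. Various concentrations added and read by FLIPR for 90 s. Response normalised to vehicle and 10 μM γ-linolenic acid. EC50 from concentration–response fit, mean of three independent determinations.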

Mus musculus [5] = test: Antihyperglycemic activity in STZ-induced type 2 diabetic C57BL/6 mouse model at 20 mg/kg, po administered as single dose 30 mins prior to glucose challenge measured up to 120 mins by OGTT; format: functional, organism-based
Outline: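 Male C57BL/6 mice fed 45%-fat diet for 4 weeks, given STZ 80 mg/kg i.p., then kept on high-fat diet another 4 weeks; fasting glucose ≥11.1 mmol/L counted as diabetic. After a 12 h fast, n = 6/group, oral dose in 0.5% CMC, then 2 g/kg glucose (20% solution) orally 30 min later. Tail blood at −30, 0, 15, 30, 45, 60, 120 min, read with glucose strips.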

Mus musculus [6] = test: Toxicity in ICR mouse assessed as hypoglycemic effect at 80 mg/kg, po measured up to 180 mins; format: organism-based; settings: in vivo, 3 h; outline: as §2
Mus musculus [7] = test: Decrease in plasma glucose level in po dosed ICR mouse administered as single dose 30 mins prior to glucose challenge measured up to 120 mins by OGTT; format: functional, organism-based
Outline: (§3)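 Male ICR mice, 10 weeks old, fasted 12 h and randomized (n = 6/group). Single oral dose in 0.5% CMC (10 mL/kg), followed 30 min later by oral glucose 3 g/kg as a 30% solution. Tail-vein blood at −30, 0, 15, 30, 45, 60 and 120 min, glucose read with test strips. Mean ± SEM, two-tailed Student's t-test against vehicle.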

Mus musculus [8] = test: Decrease in plasma glucose level in ICR mouse at 20 mg/kg, po administered as single dose 30 mins prior to glucose challenge measured up to 120 mins by OGTT; format: functional, organism-based; outline: as §3

T1 sequence (O14842 whole entry): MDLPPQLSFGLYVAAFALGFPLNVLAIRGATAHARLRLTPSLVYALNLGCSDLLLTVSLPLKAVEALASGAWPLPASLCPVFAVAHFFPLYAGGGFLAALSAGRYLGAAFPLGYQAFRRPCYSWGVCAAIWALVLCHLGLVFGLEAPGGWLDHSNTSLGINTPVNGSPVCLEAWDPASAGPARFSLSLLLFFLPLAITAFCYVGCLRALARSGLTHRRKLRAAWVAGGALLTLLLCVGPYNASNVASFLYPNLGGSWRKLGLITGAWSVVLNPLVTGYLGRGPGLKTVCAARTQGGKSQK

SMILES	Activity [1] [%]	Activity [2] [%]	also measured
COc1ccc(Cl)cc1C(=O)NCCc1ccc(S(=O)(=O)NC(=O)NC2CCCCC2)cc1 [GLYBURIDE]	–	–	Activity (Mus musculus [3]): Toxic
Cc1ccc(C)n1-c1cc(COc2ccc3c(c2)OCC3CC(=O)O)ccc1OCc1ccccc1 (stereo unspecified)	40.8	–	–
COc1ccc(COc2ccc3c(c2)OCC3CC(=O)O)cc1-n1c(C)ccc1C (stereo unspecified)	63.8	–	EC50 [4]: 34.7 nM; Activity (Mus musculus [5]): Active; Activity (Mus musculus [6]): Non-toxic; Activity (Mus musculus [7]): Dose-dependent effect
CCOc1ccc(COc2ccc3c(c2)OCC3CC(=O)O)cc1-n1c(C)ccc1C (stereo unspecified)	54.6	–	EC50 [4]: 61.2 nM
Cc1cccc(C)c1-c1cccc(COc2ccc3c(c2)OCC3CC(=O)O)c1 (stereo unspecified)	62.6	74.4	EC50 [4]: 38.4 nM
Cc1cc(C(=O)N(C)C)c(C)n1-c1cccc(COc2ccc3c(c2)OCC3CC(=O)O)c1 (stereo unspecified)	25.7	–	–
Cc1cc(OCCCS(C)(=O)=O)cc(C)c1-c1cccc(COc2ccc3c(c2)OC[C@H]3CC(=O)O)c1	–	–	Activity (Mus musculus [5]): Active; Activity (Mus musculus [8]): Active
COCc1cc(C)n(-c2cccc(COc3ccc4c(c3)OCC4CC(=O)O)c2)c1C (stereo unspecified)	31.7	–	–

Continued, in another order:

Activity [1] [%]	Activity [2] [%]	SMILES	also measured
38.2	52.2	O=C(O)CC1COc2cc(OCc3cccc(N4CCSCC4)c3)ccc21 (stereo unspecified)	–
59.9	71.3	Cc1ccc(C)n1-c1cccc(COc2ccc3c(c2)OCC3CC(=O)O)c1 (stereo unspecified)	EC50 [4]: 46.9 nM
28.6	41.9	O=C(O)CC1COc2cc(OCc3cccc(-n4cccc4)c3)ccc21 (stereo unspecified)	–
43.7	56.3	O=C(O)CC1COc2cc(OCc3cccc(N4CCCC4)c3)ccc21 (stereo unspecified)	–
34.6	50.3	O=C(O)CC1COc2cc(OCc3cccc(N4CCCCC4)c3)ccc21 (stereo unspecified)	–
8.28	25.9	O=C(O)CC1COc2cc(OCc3cccc(N4CCS(=O)(=O)CC4)c3)ccc21 (stereo unspecified)	–
41.2	55.7	O=C(O)CC1COc2cc(OCc3cccc(N4CCOCC4)c3)ccc21 (stereo unspecified)	–
